Assay results published in ChEMBL document CHEMBL3797175, “Discovery of 6-(difluoro(6-(4-fluorophenyl)-[1,2,4]triazolo[4,3-b][1,2,4]triazin-3-yl)methyl)quinoline as a highly potent and selective c-Met inhibitor” (Eur J Med Chem, 2016).
Calls of active or inactive are those of the source. The calls are words filed in the database; no cut-off is given here.

Key:
[1] = Selectivity ratio of IC50 for human AGS cells to IC50 for mouse BAF3 cells expressing TPR-MET; type: ADME, cell-based
Procedure, shortened: (§1)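 Both IC50s in each ratio come from one proliferation assay. Cells were seeded and exposed the next day to a range of concentrations for 72 h, then read by SRB or MTT. IC50s were fitted by four-parameter concentration–response, with each concentration at least in triplicate and at least 2 experiments. BaF3/TPR-Met is murine pre-B BaF3 transfected with TPR-MET and puromycin-selected.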

[2] = Selectivity ratio of IC50 for human SPCA1 cells to IC50 for human MKN45 cells; type: ADME, cell-based; details: SPCA1 cells versus MKN45 cells
[3] = Antiproliferative activity against human PANC1 cells after 72 hrs by SRB or MTT assay; type: functional, cell-based; details: PANC-1, 72 h
Procedure, shortened: (§2)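 Cells seeded, exposed next day to a range of concentrations for 72 h. Growth read by sulforhodamine B or MTT. IC50 from four-parameter concentration-response fit. Each concentration tested at least in triplicate, with at least 2 experiments.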

[4] = molecular target: Tyrosine-protein kinase ABL1 (Homo sapiens) (UniProt P00519); assay: Inhibition of recombinant ABL (unknown origin) using poly (Glu, Tyr) 4:1 as substrate at 1000 nM incubated for 60 mins by ELISA relative to control
Procedure, shortened: (§3)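 Recombinant tyrosine kinases assayed on wells precoated with poly(Glu,Tyr)4:1 (20 µg/mL). ATP 10 µmol/L in HEPES pH 7.4 buffer with MgCl2, MnCl2, Na3VO4 and DTT; compound in 1% DMSO, 1% DMSO as control. Reaction 60 min at 37 °C. Phosphotyrosine detected with PY99 and HRP anti-mouse, o-phenylenediamine, A490. Inhibition % relative to control; two experiments.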

[5] = molecular target: Receptor tyrosine-protein kinase erbB-4 (Homo sapiens) (UniProt Q15303); assay: Inhibition of recombinant ERBB4 (unknown origin) using poly (Glu, Tyr) 4:1 as substrate at 1000 nM incubated for 60 mins by ELISA relative to control; procedure, shortened: as §3
[6] = Antitumor activity against human EBC1 cells xenografted in athymic nude mouse assessed as tumor growth inhibition at 12.5 mg/kg, po bid for 21 days measured twice a week during compound dosing relative to control; type: functional; details: EBC-1, po, 504 h, read-out: TGI
Procedure, shortened: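 Nude mice bearing s.c. tumours. Cells were first grown s.c. to 700–800 mm³, then 1.5 mm³ fragments were transplanted s.c. into the right flank. Mice were randomised at 100–200 mm³ (n=6 treated, n=12 vehicle) and dosed orally twice daily for 21 days. Caliper measurement twice weekly; TV = length×width²/2. TGI taken on the final day versus vehicle; Student's t test.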

[7] = Selectivity ratio of IC50 for human U87MG cells to IC50 for human MKN45 cells; type: ADME, cell-based; details: u-87mg atcc
[8] = Antiproliferative activity against human BGC823 cells after 72 hrs by SRB or MTT assay; type: functional, cell-based; details: BGC-823, 72 h; procedure, shortened: as §2
[9] = molecular target: Platelet-derived growth factor receptor alpha (Homo sapiens) (UniProt P16234); assay: Inhibition of recombinant PDGFRalpha (unknown origin) using poly (Glu, Tyr) 4:1 as substrate at 1000 nM incubated for 60 mins by ELISA relative to control; procedure, shortened: as §3
[10] = Selectivity ratio of IC50 for human SMMC7721 cells to IC50 for human MKN45 cells; type: ADME, cell-based; details: smmc-7721
Procedure, shortened: (§4)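 Each cell line was seeded in 96-well plates, then exposed the next day to a range of compound concentrations for 72 h. Growth was read by SRB or MTT assay, and IC50 was fitted by a four-parameter concentration-response curve. Each concentration was run at least in triplicate, in at least 2 experiments. BaF3/TPR-Met are murine pre-B BaF3 cells transfected with TPR-MET cDNA and selected in puromycin.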

[11] = Selectivity ratio of IC50 for human Calu3 cells to IC50 for human MKN45 cells; type: ADME, cell-based; details: mkn-45; procedure, shortened: as §1
[12] = tested on: Epidermal growth factor receptor (Homo sapiens), P00533 [L858R,T790M]; assay: Inhibition of EGFR T790M/L858R double mutant (unknown origin) using poly (Glu, Tyr) 4:1 as substrate at 1000 nM incubated for 60 mins by ELISA relative to control; type: protein assay
Procedure, shortened: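 Recombinant kinase, ELISA on a poly(Glu,Tyr)4:1 coat (20 μg/mL). 10 μmol/L ATP in HEPES pH 7.4 with MgCl2, MnCl2, Na3VO4 and DTT; 1% DMSO. Reaction 60 min at 37 °C. Phosphotyrosine detected with PY99 and HRP anti-mouse IgG, o-phenylenediamine substrate, A490. Inhibition % versus DMSO control; two separate experiments.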

[13] = molecular target: Ephrin type-B receptor 2 (Homo sapiens) (UniProt P29323); assay: Inhibition of recombinant EPHB2 (unknown origin) using poly (Glu, Tyr) 4:1 as substrate at 1000 nM incubated for 60 mins by ELISA relative to control; procedure, shortened: as §3
[14] = Selectivity ratio of IC50 for human SGC7901 cells to IC50 for human MKN45 cells; type: ADME, cell-based; details: sgc-7901; procedure, shortened: as §4
[15] = Selectivity ratio of IC50 for human NCI-H226 cells to IC50 for human MKN45 cells; type: ADME, cell-based; procedure, shortened: as §1
[16] = molecular target: Hepatocyte growth factor receptor (Homo sapiens, UniProt P08581); assay: Inhibition of c-Met in human EBC1 cells assessed as reduction in ERK phosphorylation at Tyrosine 204 at 10 nM after 1 hr by Western blot analysis; type: cell-based
Procedure, shortened: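 EBC-1 or MKN45 cells treated with compound 1 h at 37 °C without HGF, then lysed in 1× SDS sample buffer. Lysates run on 10% SDS-PAGE and transferred to nitrocellulose. Probed with antibodies to c-Met, phospho-c-Met, phospho-ERK1/2, phospho-AKT, AKT and GAPDH, then HRP secondary. ECL detection.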

Sequence of Tyrosine-protein kinase ABL1 (Homo sapiens) (P00519 whole entry): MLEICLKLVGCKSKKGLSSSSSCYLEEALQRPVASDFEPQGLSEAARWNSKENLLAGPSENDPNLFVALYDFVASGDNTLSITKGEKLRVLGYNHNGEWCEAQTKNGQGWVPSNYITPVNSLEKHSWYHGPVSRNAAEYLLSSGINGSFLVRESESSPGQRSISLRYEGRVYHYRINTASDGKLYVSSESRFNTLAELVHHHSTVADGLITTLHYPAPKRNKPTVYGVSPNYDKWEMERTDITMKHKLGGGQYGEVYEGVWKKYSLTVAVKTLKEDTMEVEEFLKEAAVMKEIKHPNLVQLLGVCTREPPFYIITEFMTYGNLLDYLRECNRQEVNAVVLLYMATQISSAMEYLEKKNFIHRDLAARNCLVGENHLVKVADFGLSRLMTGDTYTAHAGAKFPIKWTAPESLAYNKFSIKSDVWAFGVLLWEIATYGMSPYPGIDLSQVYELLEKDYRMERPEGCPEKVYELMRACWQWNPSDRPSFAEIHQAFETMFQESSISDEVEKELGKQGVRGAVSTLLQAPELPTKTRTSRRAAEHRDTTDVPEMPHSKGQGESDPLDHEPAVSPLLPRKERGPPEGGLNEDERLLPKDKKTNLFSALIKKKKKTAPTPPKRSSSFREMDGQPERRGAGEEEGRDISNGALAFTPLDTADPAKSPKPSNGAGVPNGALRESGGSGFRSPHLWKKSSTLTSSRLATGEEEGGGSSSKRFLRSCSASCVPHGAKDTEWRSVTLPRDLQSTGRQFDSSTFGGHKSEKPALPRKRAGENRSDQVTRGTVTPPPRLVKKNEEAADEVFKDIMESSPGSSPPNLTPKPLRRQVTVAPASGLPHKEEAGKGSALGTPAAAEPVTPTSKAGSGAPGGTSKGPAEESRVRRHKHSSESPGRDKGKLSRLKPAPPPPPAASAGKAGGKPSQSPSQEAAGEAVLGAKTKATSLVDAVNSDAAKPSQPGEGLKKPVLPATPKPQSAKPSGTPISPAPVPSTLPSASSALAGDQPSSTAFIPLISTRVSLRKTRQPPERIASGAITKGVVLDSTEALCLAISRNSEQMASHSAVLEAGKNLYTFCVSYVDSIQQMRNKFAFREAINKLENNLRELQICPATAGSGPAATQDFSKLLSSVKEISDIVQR
Sequence of Ephrin type-B receptor 2 (Homo sapiens) (P29323 whole entry): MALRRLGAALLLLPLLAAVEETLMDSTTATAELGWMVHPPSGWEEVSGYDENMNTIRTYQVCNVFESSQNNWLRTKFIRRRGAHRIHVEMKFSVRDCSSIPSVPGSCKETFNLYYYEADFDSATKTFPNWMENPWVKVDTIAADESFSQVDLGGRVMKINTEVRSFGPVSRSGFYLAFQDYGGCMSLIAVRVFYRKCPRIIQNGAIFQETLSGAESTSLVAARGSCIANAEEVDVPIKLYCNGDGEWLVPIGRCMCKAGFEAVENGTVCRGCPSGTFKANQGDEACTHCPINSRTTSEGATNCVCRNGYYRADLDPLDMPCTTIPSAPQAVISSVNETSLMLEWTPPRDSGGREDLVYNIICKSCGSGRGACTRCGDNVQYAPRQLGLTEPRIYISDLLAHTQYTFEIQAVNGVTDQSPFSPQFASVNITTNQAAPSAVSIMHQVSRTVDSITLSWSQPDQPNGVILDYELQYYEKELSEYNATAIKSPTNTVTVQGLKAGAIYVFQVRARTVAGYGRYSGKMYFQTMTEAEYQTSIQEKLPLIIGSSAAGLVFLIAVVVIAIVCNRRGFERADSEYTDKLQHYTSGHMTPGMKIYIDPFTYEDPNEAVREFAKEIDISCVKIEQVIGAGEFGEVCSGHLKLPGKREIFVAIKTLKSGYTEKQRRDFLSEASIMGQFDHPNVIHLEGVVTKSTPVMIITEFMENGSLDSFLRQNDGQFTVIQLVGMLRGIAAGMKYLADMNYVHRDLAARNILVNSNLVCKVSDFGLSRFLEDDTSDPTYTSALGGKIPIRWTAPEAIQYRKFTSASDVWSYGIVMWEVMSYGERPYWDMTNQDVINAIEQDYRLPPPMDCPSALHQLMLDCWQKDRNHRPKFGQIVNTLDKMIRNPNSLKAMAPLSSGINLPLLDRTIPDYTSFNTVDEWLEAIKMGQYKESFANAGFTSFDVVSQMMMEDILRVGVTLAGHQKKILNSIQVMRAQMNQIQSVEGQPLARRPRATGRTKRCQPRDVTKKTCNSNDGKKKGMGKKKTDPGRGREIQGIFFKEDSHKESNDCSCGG
Sequence of Epidermal growth factor receptor (Homo sapiens), P00533 [L858R,T790M] (P00533 whole entry T790M/L858R, looked up): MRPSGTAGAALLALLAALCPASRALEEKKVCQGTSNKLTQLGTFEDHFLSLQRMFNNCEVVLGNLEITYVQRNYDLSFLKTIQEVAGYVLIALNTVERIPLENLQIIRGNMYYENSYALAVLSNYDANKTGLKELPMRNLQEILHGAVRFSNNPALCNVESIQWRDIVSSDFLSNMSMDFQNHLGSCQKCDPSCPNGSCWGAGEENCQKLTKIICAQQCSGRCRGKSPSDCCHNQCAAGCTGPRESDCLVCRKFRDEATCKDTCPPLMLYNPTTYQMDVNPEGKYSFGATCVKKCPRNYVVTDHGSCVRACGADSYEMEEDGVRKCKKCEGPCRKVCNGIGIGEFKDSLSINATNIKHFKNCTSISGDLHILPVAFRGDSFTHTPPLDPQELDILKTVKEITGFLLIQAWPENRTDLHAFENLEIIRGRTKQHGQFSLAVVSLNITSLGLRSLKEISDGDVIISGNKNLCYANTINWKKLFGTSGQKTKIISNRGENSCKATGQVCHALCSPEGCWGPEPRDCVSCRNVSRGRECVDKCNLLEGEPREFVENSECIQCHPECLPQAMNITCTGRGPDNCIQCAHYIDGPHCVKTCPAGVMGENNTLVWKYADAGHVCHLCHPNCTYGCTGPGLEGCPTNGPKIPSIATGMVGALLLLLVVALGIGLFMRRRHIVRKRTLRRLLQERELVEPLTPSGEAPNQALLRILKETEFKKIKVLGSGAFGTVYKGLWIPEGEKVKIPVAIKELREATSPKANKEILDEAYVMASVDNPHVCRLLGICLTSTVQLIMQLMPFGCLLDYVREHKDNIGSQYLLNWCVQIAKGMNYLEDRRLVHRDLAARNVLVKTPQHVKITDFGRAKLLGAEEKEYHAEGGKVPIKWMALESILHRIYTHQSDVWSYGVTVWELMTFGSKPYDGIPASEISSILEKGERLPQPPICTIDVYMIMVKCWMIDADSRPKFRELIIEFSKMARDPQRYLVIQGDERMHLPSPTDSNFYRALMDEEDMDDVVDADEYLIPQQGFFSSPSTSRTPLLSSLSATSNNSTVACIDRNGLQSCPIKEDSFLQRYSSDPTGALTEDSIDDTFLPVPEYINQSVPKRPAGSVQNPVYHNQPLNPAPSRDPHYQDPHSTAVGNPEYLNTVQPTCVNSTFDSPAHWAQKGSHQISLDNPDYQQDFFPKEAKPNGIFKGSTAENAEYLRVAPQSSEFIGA
Sequence of Receptor tyrosine-protein kinase erbB-4 (Homo sapiens) (Q15303 whole entry): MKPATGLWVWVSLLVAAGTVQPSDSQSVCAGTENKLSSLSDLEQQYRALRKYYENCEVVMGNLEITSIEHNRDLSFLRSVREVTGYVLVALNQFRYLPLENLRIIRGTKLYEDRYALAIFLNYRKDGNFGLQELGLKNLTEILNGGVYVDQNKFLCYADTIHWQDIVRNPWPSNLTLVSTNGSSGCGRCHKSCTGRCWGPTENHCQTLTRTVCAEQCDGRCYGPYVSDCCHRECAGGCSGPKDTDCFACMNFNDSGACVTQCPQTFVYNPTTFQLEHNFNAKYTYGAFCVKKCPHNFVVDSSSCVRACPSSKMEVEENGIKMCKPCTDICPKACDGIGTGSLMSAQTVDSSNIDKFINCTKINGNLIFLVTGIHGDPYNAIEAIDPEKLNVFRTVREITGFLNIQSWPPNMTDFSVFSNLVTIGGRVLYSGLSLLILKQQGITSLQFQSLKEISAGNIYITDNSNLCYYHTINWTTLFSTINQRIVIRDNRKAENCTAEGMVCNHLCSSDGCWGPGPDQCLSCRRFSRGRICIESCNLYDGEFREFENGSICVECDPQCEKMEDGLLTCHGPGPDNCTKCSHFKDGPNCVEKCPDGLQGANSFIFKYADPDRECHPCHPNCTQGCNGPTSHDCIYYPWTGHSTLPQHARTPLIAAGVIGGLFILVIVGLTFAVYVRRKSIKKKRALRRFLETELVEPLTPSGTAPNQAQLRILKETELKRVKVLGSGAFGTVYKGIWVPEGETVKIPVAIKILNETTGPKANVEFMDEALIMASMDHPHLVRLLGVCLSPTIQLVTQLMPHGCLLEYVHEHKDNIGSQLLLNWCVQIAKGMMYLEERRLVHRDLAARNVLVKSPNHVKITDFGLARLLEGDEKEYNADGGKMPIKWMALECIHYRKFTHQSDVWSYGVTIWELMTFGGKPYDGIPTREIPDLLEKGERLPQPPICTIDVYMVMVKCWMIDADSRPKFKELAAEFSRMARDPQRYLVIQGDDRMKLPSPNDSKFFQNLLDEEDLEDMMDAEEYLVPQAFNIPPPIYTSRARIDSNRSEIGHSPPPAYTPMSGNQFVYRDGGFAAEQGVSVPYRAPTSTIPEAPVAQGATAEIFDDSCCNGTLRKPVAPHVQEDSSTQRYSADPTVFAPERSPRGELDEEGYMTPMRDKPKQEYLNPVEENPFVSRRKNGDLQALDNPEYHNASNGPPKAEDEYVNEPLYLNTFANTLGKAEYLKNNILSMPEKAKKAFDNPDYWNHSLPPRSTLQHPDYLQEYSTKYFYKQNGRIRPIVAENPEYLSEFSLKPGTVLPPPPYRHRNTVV

inhibition [4]: 14.9%
inhibition [5]: 26.8%
inhibition [9]: 31.4%
inhibition [12]: 28.9%
inhibition [13]: 8.5%
inhibition [16]: Active
Structure (SMILES): Fc1ccc(-c2cnc3nnc(C(F)(F)c4ccc5ncccc5c4)n3n2)cc1
Ratio IC50 [1]: 10000
selectivity ratio [2]: > 10000
IC50 [3]: > 10 µM
inhibition in vivo at 12.5 mg/kg [6]: 75.6%
Ratio IC50 [7]: 10000
IC50 [8]: > 10 µM
Ratio IC50 [10]: 10000
Ratio IC50 [11]: > 10000
Ratio IC50 [14]: > 10000
Ratio IC50 [15]: > 10000
